Assay results: article PMC10546487 (Journal of medicinal chemistry, 2022)
Like-named read-outs stand apart in the source and are kept apart here.

How the values were obtained:
KOR [1] = target: T1, KOR (Mus musculus, UniProt P33534); assay: Radioligand competition binding assay, KOR
DOR [2] = target: T2, DOR (Mus musculus, UniProt P32300); assay: Radioligand competition binding assay, DOR
MOR [3] = target: T3, MOR (Mus musculus, UniProt P42866); assay: Radioligand competition binding assay, MOR; settings: for Selectivity δ/μ: ratio of Ki values DOR/MOR; for Selectivity κ/μ: ratio of Ki values KOR/MOR
mice = assay: Warm-water tail immersion assay; type: in vivo, mouse; settings: for Antinociception effect (% MPE): 10 mg/kg s.c., 56 °C; for Blockage of the morphine-mediated antinociception: 10 mg/kg s.c. in the presence of morphine (10 mg/kg)
Procedure, shortened: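 Male Swiss-Webster mice (23–35 g, 7–8 weeks), n = 5 per group. Single test-compound dose of 10 mg/kg given subcutaneously at time 0. Tail-flick latency measured in water at 56 ± 0.1 °C. Saline served as negative control and morphine as positive control. Response expressed as % maximum possible effect, reported as mean ± SD.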

MOR [4] = target: T3, MOR; settings: low MOR-expressing CHO cells and mouse thalamus; cited from earlier work
[5] = Solubility observed during testing; type: physicochemical; settings: during binding/functional testing
morphine-pelleted mice [6] = assay: Opioid withdrawal study in chronic morphine-pelleted mice; type: in vivo, mouse
KOR [7] = target: T1, KOR; assay: KOR [35S]GTPγS functional assay; type: biochemical
DOR [8] = target: T2, DOR; assay: DOR [35S]GTPγS functional assay; type: biochemical
MOR [9] = target: T3, MOR; assay: Calcium flux assay in Gqi5-transfected MOR-CHO cells; type: cell-based; settings: 0.3 nM to 3 μM
Procedure, shortened: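 Gqi5 cDNA lipofected into MOR-CHO cells, 4 h at 37 °C/5% CO2, then trypsinized, plated at […] and grown to confluence. At 48 h post-transfection, cells loaded 45 min with fluo-4 AM plus probenecid in HBSS–HEPES–Ca–Mg buffer. Test compound (0.3 nM–3 μM) given for agonist activity; Ca2+ read as RFU peak. Triplicate doses; ≥4 repeats.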

[10] = Metabolic stability in human liver microsomes; type: in vitro ADME
[11] = Metabolic stability in rat liver microsomes; type: in vitro ADME
hERG potassium channel = hERG potassium channel (Homo sapiens, UniProt Q12809); assay: hERG automated patch-clamp assay in CHO-K1 cells; settings: ratio of hERG IC50 values vs NAN
MOR [12] = target: T3, MOR; assay: MOR [35S]-GTPγS functional assay; type: biochemical
KOR [13] = target: T1, KOR; settings: [35S]GTPγS; cited from earlier work
DOR [14] = target: T2, DOR; settings: [35S]GTPγS; cited from earlier work
morphine-pelleted mice [15] = settings: 50 mg/kg; cited from earlier work

CC(=O)c1c[nH]c2c(C(=O)N[C@H]3CC[C@@]4(O)[C@H]5Cc6ccc(O)c7c6[C@@]4(CCN5CC4CC4)[C@H]3O7)cccc12 [Compound 28, 17-Cyclopropylmethyl-3,14β-dihydroxy-4,5α-epoxy-6α-(3-acetyl-indole-7-carboxamido)morphinan]
Ki (KOR [1]): 6.39 ± 1.07 nM | Ki (DOR [2]): 10.9 ± 1.58 nM

O=C(N[C@H]1CC[C@@]2(O)[C@H]3Cc4ccc(O)c5c4[C@@]2(CCN3CC2CC2)[C@H]1O5)c1cccc2c([N+](=O)[O-])c[nH]c12 [Compound 26, 17-Cyclopropylmethyl-3,14β-dihydroxy-4,5α-epoxy-6α-(3-nitro-indole-7-carboxamido)morphinan]
Selectivity δ/μ (MOR [3]): 20.3 | Selectivity κ/μ (MOR [3]): 9.2 | Ki (DOR [2]): 21.6 ± 2.57 nM

N#Cc1cc2cccc(C(=O)N[C@H]3CC[C@@]4(O)[C@H]5Cc6ccc(O)c7c6[C@@]4(CCN5CC4CC4)[C@H]3O7)c2[nH]1 [Compound 20, 17-Cyclopropylmethyl-3,14β-dihydroxy-4,5α-epoxy-6α-(2-cyano-indole-7-carboxamido)morphinan]
Selectivity δ/μ (MOR [3]): 12.2 | Ki (DOR [2]): 10.7 ± 0.93 nM

Cc1c[nH]c2c(C(=O)N[C@@H]3CC[C@@]4(O)[C@H]5Cc6ccc(O)c7c6[C@@]4(CCN5CC4CC4)[C@H]3O7)cccc12 [Compound 13, 17-Cyclopropylmethyl-3,14β-dihydroxy-4,5α-epoxy-6β-(3-methyl-indole-7-carboxamido)morphinan]
Selectivity δ/μ (MOR [3]): 61.3 | Selectivity κ/μ (MOR [3]): 2.2 | Ki (DOR [2]): 27.9 ± 5.93 nM | Antinociception effect (% MPE) (mice): noticeable antinociception

O=C(N[C@@H]1CC[C@@]2(O)[C@H]3Cc4ccc(O)c5c4[C@@]2(CCN3CC2CC2)[C@H]1O5)c1ccncc1 [NAP, 17-Cyclopropylmethyl-3,14β-dihydroxy-4,5α-epoxy-6β-[(4′-pyridyl)carboxamido]morphinan]
Shift of DAMGO concentration effect curve (MOR [4]): parallel rightward shift in the concentration effect curve of MOR full agonist DAMGO

O=C(N[C@@H]1CC[C@@]2(O)[C@H]3Cc4ccc(O)c5c4[C@@]2(CCN3CC2CC2)[C@H]1O5)c1cccc2c(Cl)c[nH]c12 [Compound 7, 17-Cyclopropylmethyl-3,14β-dihydroxy-4,5α-epoxy-6β-(3-chloro-indole-7-carboxamido)morphinan]
Ki (KOR [1]): 0.33 ± 0.05 nM | Ki (DOR [2]): 4.43 ± 1.06 nM | Antinociception effect (% MPE) (mice): noticeable antinociception

CC(=O)c1c[nH]c2c(C(=O)N[C@@H]3CC[C@@]4(O)[C@H]5Cc6ccc(O)c7c6[C@@]4(CCN5CC4CC4)[C@H]3O7)cccc12 [Compound 11, 17-Cyclopropylmethyl-3,14β-dihydroxy-4,5α-epoxy-6β-(3-acetyl-indole-7-carboxamido)morphinan]
Selectivity δ/μ (MOR [3]): < 1.6 | Selectivity κ/μ (MOR [3]): <0.3 | Ki (DOR [2]): 81.1 ± 9.98 nM | Solubility observed in the in vitro assay [5]: poor solubility

O=C(N[C@@H]1CC[C@@]2(O)[C@H]3Cc4ccc(O)c5c4[C@@]2(CCN3CC2CC2)[C@H]1O5)c1cccc2c([N+](=O)[O-])c[nH]c12 [Compound 9, 17-Cyclopropylmethyl-3,14β-dihydroxy-4,5α-epoxy-6β-(3-nitro-indole-7-carboxamido)morphinan]
Ki (DOR [2]): 25.6 ± 8.06 nM | Antinociception effect (% MPE) (mice): noticeable antinociception

C=CCN1CC[C@]23c4c5ccc(O)c4O[C@H]2C(=O)CC[C@@]3(O)[C@H]1C5 [NLX, naloxone, reference compound]
Withdrawal symptoms (morphine-pelleted mice [6]; 1 mg/kg s.c.): induced significant withdrawal symptoms

O=C(N[C@H]1CC[C@@]2(O)[C@H]3Cc4ccc(O)c5c4[C@@]2(CCN3CC2CC2)[C@H]1O5)c1cc2ccccc2cn1 [NAQ, 17-cyclopropylmethyl-3,14β-dihydroxy-4,5α-epoxy-6α-(isoquinoline-3-carboxamido)-morphinan]
Shift of DAMGO concentration effect curve (MOR [4]): parallel rightward shift in the concentration effect curve of MOR full agonist DAMGO

Cc1cc2cccc(C(=O)N[C@H]3CC[C@@]4(O)[C@H]5Cc6ccc(O)c7c6[C@@]4(CCN5CC4CC4)[C@H]3O7)c2[nH]1.Cl [Compound 21, 17-Cyclopropylmethyl-3,14β-dihydroxy-4,5α-epoxy-6α-(2-methyl-indole-7-carboxamido)morphinan]
Selectivity δ/μ (MOR [3]): 27.3 | Ki (DOR [2]): 16 ± 1.09 nM | EC50 (KOR [7]; KOR EC50 (nM), mean ± SEM): 6.65 ± 0.78 nM | KOR Emax(% max of U50,488H) (KOR [7]; relative to KOR full agonist U50,488H): 48.28 ± 1.45% | EC50 (DOR [8]; DOR EC50 (nM), mean ± SEM): 4.99 ± 0.21 nM | DOR Emax(% max of SNC80) (DOR [8]; relative to DOR full agonist SNC80): 76.82 ± 4.82% | Agonist activity to increase the intracellular calcium concentration (MOR [9]): no obvious agonist activity | Blockage of the morphine-mediated antinociception (mice): different degrees of inhibition of morphine’s antinociceptive effect | CLint scaled [10]: < 2.31 L/h/kg | CLint scaled [11]: < 2.31 L/h/kg | Jumps (morphine-pelleted mice [6]; 40 mg/kg, vs 1 mg/kg naloxone): not significantly different from those at 1 mg/kg naloxone | Paw tremors (morphine-pelleted mice [6]; all doses up to 80 mg/kg, vs 1 mg/kg naloxone): significantly fewer paw tremors | Wet-dog shakes (morphine-pelleted mice [6]; all the doses tested, vs 1 mg/kg naloxone): did not precipitate more wet-dog shakes | Improvement of hERG profile in comparison to NAN (fold) (hERG potassium channel): seven-fold

O=C(N[C@H]1CC[C@@]2(O)[C@H]3Cc4ccc(O)c5c4[C@@]2(CCN3CC2CC2)[C@H]1O5)c1cccc2cc(-c3ccccc3)[nH]c12 [Compound 22, 17-Cyclopropylmethyl-3,14β-dihydroxy-4,5α-epoxy-6α-(2-phenyl-indole-7-carboxamido)morphinan]
Selectivity δ/μ (MOR [3]): 2.2 | Ki (DOR [2]): 5.36 ± 1 nM

O=C(N[C@@H]1CC[C@@]2(O)[C@H]3Cc4ccc(O)c5c4[C@@]2(CCN3CC2CC2)[C@H]1O5)c1cccc2c(C3CCCC3)c[nH]c12 [Compound 15, 17-Cyclopropylmethyl-3,14β-dihydroxy-4,5α-epoxy-6β-(3-cyclo-pentyl-indole-7-carboxamido)morphinan]
Ki (DOR [2]): 9.88 ± 1.13 nM | EC50 (MOR [12]): 2.28 ± 0.59 nM

O=C(N[C@H]1CC[C@@]2(O)[C@H]3Cc4ccc(O)c5c4[C@@]2(CCN3CC2CC2)[C@H]1O5)c1cccc2cc(Br)[nH]c12 [Compound 18, 17-Cyclopropylmethyl-3,14β-dihydroxy-4,5α-epoxy-6α-(2-bromo-indole-7-carboxamido)morphinan]
Ki (DOR [2]): 6.73 ± 1 nM | EC50 (MOR [12]): 2.36 ± 0.7 nM | Blockage of the morphine-mediated antinociception (mice): different degrees of inhibition of morphine’s antinociceptive effect

O=C(N[C@H]1CC[C@@]2(O)[C@H]3Cc4ccc(O)c5c4[C@@]2(CCN3CC2CC2)[C@H]1O5)c1cccc2cc[nH]c12 [NAN, 17-cyclopropylmethyl-3,14β-dihydroxy-4,5α-epoxy-6α-(indole-7-carboxamido)morphinan]
KOR Emax(% max of U50,488H) (KOR [13]): 73.90 ± 3.69% | DOR Emax(% max of SNC80) (DOR [14]): 26.67 ± 1.17% | Paw tremors (morphine-pelleted mice [15]): seemingly more paw tremors | Wet-dog shakes and jumps (morphine-pelleted mice [15]): did not induce significant wet-dog shakes and jumps

N#Cc1c[nH]c2c(C(=O)N[C@H]3CC[C@@]4(O)[C@H]5Cc6ccc(O)c7c6[C@@]4(CCN5CC4CC4)[C@H]3O7)cccc12 [Compound 25, 17-Cyclopropylmethyl-3,14β-dihydroxy-4,5α-epoxy-6α-(3-cyano-indole-7-carboxamido)morphinan]
Selectivity κ/μ (MOR [3]): 6.3 | Ki (DOR [2]): 12.2 ± 2.2 nM

Cc1c[nH]c2c(C(=O)N[C@H]3CC[C@@]4(O)[C@H]5Cc6ccc(O)c7c6[C@@]4(CCN5CC4CC4)[C@H]3O7)cccc12 [Compound 30, 17-Cyclopropylmethyl-3,14β-dihydroxy-4,5α-epoxy-6α-(3-methyl-indole-7-carboxamido)morphinan]
Ki (DOR [2]): 13.8 ± 4.02 nM | Blockage of the morphine-mediated antinociception (mice): different degrees of inhibition of morphine’s antinociceptive effect
